# Experiments:
# Conditions in all cases: stereoisomer not certain
# [1] = target: UniProt Q8VG74
# How it was run: (§1)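 Assay methods differ from source to source, frequently being transient luciferase assays in mammalian cell lines. For each receptor–molecule pair, the label responsive (active) applies when the original authors judged the measured signal statistically different from baseline, and non-responsive (inactive) applies otherwise.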
# [2] = target: UniProt Q8VGA9
# How it was run: as §1
# [3] = target: T1, UniProt Q8VGC6
# T1 sequence (whole entry): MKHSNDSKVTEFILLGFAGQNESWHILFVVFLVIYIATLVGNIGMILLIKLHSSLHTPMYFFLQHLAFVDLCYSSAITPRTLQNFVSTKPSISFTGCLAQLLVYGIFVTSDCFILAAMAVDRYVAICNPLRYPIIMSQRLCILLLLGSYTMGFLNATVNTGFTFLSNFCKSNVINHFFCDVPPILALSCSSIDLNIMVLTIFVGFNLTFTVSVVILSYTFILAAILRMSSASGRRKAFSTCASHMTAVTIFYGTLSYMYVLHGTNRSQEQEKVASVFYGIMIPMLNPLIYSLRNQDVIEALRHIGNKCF
# How it was run: as §1
# [4] = target: T2, UniProt Q8VG27
# T2 sequence (whole entry): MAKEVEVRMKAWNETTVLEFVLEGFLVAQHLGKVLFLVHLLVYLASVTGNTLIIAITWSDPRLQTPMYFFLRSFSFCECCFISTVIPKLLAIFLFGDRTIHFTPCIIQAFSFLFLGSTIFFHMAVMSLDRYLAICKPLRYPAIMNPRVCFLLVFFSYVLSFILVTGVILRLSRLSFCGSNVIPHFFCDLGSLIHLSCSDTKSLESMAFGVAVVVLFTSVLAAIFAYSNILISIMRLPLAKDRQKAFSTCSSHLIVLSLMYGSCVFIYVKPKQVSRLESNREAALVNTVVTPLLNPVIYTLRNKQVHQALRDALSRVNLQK
# How it was run: as §1
# [5] = target: T3, UniProt Q8VG53
# T3 sequence (whole entry): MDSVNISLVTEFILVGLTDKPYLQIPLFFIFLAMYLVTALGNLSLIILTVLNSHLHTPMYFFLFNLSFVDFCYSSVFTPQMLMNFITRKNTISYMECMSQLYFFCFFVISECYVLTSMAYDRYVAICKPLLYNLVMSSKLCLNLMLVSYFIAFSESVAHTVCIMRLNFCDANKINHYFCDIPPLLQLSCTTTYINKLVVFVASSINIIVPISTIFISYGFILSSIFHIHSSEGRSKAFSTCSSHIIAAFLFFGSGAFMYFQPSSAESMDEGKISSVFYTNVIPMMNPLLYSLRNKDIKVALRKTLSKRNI
# How it was run: as §1
# [6] = target: T4, UniProt Q8VG64
# T4 sequence (whole entry): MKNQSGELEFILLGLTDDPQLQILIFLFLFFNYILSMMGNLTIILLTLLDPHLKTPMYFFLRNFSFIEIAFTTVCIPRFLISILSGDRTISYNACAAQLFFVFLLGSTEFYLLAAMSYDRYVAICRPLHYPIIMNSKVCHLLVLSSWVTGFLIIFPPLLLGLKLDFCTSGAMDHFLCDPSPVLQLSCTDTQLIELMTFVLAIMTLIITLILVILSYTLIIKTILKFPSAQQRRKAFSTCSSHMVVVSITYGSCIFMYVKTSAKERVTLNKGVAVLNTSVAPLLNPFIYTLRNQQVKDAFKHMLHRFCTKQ
# How it was run: as §1
# [7] = target: T5, UniProt Q8VGB9
# T5 sequence (whole entry): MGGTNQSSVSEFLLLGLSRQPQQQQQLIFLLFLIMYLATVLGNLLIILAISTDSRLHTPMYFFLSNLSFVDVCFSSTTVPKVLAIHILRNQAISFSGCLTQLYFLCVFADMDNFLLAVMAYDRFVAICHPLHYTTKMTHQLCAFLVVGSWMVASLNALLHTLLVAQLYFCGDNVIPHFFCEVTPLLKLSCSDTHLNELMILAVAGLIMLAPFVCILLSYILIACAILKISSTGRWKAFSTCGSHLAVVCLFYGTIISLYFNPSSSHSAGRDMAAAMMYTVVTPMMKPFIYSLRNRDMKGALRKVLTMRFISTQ
# How it was run: as §1
# [8] = target: T6, UniProt Q8VGJ3
# T6 sequence (whole entry): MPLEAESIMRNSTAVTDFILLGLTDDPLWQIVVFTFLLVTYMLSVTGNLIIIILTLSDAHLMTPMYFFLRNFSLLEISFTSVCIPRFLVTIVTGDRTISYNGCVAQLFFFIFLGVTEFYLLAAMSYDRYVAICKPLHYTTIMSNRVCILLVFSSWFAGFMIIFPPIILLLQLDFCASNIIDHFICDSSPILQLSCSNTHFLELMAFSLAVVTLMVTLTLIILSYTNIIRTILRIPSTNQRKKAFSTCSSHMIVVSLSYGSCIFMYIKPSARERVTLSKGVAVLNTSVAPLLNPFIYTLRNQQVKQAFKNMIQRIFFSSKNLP
# How it was run: as §1
# [9] = target: T7, UniProt Q8VGL0
# T7 sequence (whole entry): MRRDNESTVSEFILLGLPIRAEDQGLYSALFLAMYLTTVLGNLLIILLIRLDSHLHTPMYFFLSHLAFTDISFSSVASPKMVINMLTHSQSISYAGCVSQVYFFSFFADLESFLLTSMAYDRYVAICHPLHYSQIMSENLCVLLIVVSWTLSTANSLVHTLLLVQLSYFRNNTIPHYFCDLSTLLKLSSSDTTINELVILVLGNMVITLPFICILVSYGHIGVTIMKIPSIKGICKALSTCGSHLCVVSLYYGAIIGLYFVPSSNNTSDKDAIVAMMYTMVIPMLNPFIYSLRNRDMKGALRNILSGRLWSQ
# How it was run: as §1
# [10] = target: UniProt Q8VG28
# UniProt Q8VG28, sequence (Q8VG28 as listed by the source): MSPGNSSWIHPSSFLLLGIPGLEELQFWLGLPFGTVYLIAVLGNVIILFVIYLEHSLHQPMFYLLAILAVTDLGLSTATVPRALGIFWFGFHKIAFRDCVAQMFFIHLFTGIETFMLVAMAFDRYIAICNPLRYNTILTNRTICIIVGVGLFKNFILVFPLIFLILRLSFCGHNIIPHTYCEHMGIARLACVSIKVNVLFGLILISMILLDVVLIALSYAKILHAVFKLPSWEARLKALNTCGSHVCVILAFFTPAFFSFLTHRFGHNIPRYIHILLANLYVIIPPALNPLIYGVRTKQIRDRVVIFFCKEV
# How it was run: as §1
# [11] = target: T8, UniProt Q8VG49
# T8 sequence (whole entry): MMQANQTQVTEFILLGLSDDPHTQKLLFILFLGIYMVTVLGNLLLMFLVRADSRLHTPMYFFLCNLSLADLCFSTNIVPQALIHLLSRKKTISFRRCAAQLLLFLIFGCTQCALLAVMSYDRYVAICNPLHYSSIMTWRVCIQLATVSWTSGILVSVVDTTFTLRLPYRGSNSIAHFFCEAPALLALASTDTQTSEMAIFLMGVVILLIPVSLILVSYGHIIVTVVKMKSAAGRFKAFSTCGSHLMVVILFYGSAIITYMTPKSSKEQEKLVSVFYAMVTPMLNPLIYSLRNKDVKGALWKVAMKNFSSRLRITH
# How it was run: as §1
# [12] = target: T9, UniProt Q8VG77
# T9 sequence (whole entry): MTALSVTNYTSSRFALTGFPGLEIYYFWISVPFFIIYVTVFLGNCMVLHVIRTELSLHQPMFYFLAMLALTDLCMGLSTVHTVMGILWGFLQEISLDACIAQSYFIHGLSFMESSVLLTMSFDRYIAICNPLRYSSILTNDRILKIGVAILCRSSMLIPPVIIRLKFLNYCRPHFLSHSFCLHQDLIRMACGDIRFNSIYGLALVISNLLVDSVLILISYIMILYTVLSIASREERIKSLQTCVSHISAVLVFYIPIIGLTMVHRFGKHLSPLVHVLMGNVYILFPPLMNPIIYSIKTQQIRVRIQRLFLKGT
# How it was run: as §1
# [13] = target: T10, UniProt Q8VG96
# T10 sequence (whole entry): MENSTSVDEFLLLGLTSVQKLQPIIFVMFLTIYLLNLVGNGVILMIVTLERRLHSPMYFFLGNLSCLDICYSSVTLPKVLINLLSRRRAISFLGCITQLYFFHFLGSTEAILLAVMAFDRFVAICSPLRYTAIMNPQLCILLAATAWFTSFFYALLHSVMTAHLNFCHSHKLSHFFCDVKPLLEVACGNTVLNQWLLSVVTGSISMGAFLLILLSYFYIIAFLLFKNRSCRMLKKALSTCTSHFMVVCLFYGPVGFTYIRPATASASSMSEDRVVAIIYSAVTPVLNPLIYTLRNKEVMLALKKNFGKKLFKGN
# How it was run: as §1
# [14] = target: T11, UniProt Q8VGD7
# T11 sequence (whole entry): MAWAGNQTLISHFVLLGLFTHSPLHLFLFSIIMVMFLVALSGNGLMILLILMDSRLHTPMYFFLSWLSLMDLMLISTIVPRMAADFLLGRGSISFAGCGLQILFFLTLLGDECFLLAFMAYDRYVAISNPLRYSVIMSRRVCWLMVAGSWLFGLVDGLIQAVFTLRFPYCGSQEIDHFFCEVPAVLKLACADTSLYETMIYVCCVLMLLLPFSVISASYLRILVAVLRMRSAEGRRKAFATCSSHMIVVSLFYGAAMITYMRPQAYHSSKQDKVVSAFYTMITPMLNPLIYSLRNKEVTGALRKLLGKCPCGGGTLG
# How it was run: as §1
# [15] = target: T12, UniProt Q8VGH1
# T12 sequence (whole entry): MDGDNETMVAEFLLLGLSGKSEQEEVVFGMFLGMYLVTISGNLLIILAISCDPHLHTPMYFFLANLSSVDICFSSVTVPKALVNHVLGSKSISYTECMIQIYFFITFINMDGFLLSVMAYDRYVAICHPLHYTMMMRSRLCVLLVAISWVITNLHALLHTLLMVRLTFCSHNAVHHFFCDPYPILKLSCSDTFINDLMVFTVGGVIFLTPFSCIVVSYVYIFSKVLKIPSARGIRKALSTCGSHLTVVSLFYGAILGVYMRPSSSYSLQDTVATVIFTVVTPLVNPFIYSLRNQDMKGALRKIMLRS
# How it was run: as §1
# [16] = target: T13, UniProt Q8VGJ1
# T13 sequence (whole entry): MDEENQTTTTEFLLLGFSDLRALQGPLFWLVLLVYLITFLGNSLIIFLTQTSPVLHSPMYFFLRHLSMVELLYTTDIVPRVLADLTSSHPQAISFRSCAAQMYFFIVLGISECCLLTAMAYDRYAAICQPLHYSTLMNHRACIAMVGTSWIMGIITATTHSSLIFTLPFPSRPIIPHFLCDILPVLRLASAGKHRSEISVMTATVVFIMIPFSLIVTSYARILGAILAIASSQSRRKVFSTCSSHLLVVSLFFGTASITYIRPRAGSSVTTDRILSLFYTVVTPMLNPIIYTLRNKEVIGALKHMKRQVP
# How it was run: as §1
# [17] = target: T14, UniProt Q8VGJ5
# T14 sequence (whole entry): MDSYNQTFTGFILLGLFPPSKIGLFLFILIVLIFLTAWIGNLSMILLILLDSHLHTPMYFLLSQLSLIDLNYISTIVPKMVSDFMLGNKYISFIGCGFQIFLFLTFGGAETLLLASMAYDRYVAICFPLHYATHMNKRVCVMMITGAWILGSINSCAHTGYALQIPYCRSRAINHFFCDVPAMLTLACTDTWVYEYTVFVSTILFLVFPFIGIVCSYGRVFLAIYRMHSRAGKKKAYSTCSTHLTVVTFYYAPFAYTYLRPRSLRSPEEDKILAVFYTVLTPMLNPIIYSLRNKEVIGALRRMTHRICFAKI
# How it was run: as §1
# [18] = target: T15, UniProt Q8VGL7
# T15 sequence (whole entry): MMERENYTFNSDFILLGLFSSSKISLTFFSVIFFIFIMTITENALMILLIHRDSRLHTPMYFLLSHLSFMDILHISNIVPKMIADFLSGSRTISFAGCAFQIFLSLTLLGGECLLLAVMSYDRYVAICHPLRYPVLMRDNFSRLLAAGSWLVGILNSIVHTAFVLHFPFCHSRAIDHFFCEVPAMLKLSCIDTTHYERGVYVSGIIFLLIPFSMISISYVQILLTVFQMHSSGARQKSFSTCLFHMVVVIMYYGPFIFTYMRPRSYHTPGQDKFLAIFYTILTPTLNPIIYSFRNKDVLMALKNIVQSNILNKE
# How it was run: as §1
# UniProt Q8VGA9, sequence (Q8VGA9 as listed by the source): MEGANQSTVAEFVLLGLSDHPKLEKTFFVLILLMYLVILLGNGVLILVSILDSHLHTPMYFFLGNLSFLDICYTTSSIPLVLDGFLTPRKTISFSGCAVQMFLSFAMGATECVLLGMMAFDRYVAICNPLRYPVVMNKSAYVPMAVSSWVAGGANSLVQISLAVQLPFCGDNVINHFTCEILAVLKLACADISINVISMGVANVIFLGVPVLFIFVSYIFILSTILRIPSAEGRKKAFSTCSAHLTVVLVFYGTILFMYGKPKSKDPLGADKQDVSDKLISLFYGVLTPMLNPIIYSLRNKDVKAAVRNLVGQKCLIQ
# UniProt Q8VG74, sequence (Q8VG74 as listed by the source): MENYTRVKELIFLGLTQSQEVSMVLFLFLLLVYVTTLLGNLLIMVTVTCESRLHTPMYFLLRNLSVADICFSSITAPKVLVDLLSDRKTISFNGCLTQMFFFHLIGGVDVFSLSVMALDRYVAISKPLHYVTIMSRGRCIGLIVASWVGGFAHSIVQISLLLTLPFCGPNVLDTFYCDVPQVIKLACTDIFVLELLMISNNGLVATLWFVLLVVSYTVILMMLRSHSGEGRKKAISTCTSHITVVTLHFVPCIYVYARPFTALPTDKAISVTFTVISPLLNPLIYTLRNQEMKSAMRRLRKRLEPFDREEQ
smiles,measurement,setting,value
CC1CCCCCCCCCCCCC(=O)C1 (stereo not drawn),odorant receptor agonist call,[1],inactive
same,odorant receptor agonist call,[2],inactive
CCCOC(=O)CCC,odorant receptor agonist call,[3],inactive
OCc1ccccc1,odorant receptor agonist call,[3],inactive
CCCCCCCCCCCO,odorant receptor agonist call,[4],inactive
same,odorant receptor agonist call,[5],inactive
same,odorant receptor agonist call,[6],inactive
same,odorant receptor agonist call,[7],inactive
same,odorant receptor agonist call,[3],inactive
same,odorant receptor agonist call,[8],inactive
same,odorant receptor agonist call,[9],inactive
CC(C)=CC1CC(C)CCO1 (stereo not drawn),odorant receptor agonist call,[3],inactive
CCC(=O)OC,odorant receptor agonist call,[3],inactive
CCCCCO,odorant receptor agonist call,[10],inactive
same,odorant receptor agonist call,[11],inactive
same,odorant receptor agonist call,[12],inactive
same,odorant receptor agonist call,[13],inactive
same,odorant receptor agonist call,[3],inactive
same,odorant receptor agonist call,[14],inactive
same,odorant receptor agonist call,[15],inactive
same,odorant receptor agonist call,[16],inactive
same,odorant receptor agonist call,[17],inactive
same,odorant receptor agonist call,[9],inactive
same,odorant receptor agonist call,[18],inactive
CCCCOC(=O)CCC,odorant receptor agonist call,[10],inactive
same,odorant receptor agonist call,[3],inactive
O=C(O)CCCCBr,odorant receptor agonist call,[10],inactive
Cc1nccnc1C,odorant receptor agonist call,[3],inactive

# Reference: the M2OR odorant receptor database
